Most compounds without a hit are left out; they make up all but 2.2% or so of the library.
TCR CD3 inh – inhibitors of human TCR-CD3 interaction, primary screen, biochemical, fluorescence, TAMRA-labeled TCR probe; inhibition, % at 9.4 µM; 360,000 tested, 0.37% active; AID 651800, 2012; T-cell receptor (TCR); in the data active means inhibition above about 19%;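 further: recombinant mutant TCR 2C K166C tagged with TAMRA read by polarization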
SIAE primary – human SIAE inhibitors, primary screen, biochemical, fluorescence polarization, FP-Rh probe, 1536-well HTS; Sialate O-acetylesterase (Homo sapiens), Q9HAT2; SIAE FP-Rh probe binding; inhibition, % at 9.66 µM; 370,000 tested, 0.69% active;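 active means inhibition above a cutoff: mean of compounds within the control limits plus 3 SD of those, cut at about 17% in these data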
LEDGF integ inh – blockers of LEDGF/p75-dependent integrase strand transfer – biochemical, TR-FRET, high throughput, primary screen; HIV-1 integrase (with human LEDGF/p75); inhibition, % at 3.7 µM; 370,000 tested, 0.64% active; TR-FRET IN-LEDGF/p75 DNA integration, Eu/Cy5;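 active means inhibition above the screen-wide mean plus 3 SD, cut at about 13% in these data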;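 further: signal is the Cy5 over europium emission ratio at 671 and 618 nm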
HTRA1 inh – HTRA1 serine protease inhibitors, primary screen, biochemical, fluorescence polarization, HTS; Q92743; recombinant HTRA1, FP-rhodamine activity-based probe; inhibition, % at 5.96 µM; 340,000 tested, 0.5% active; AID 504803, 2011; in the data active means inhibition above about 36%
Target sequence (Q92743 whole entry, looked up): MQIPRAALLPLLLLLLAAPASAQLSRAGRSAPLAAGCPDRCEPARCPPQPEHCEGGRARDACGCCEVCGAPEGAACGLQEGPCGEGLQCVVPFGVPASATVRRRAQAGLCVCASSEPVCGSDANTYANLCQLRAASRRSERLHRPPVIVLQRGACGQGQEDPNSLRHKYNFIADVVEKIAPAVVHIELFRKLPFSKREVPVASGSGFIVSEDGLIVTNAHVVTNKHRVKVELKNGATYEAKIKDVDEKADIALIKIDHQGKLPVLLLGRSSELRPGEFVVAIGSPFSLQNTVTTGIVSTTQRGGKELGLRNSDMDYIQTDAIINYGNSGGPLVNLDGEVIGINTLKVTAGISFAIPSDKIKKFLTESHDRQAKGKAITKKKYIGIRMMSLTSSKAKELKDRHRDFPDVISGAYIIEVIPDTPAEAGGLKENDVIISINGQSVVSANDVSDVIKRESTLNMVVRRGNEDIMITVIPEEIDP
mABHD4 FP – ABHD4 inhibitors, primary screen, biochemical, fluorescence polarization, mouse | (Lyso)-N-acylphosphatidylethanolamine lipase (Mus musculus), Q8VD66 | purified mABHD4, FP-Rh probe fluorescence polarization | inhibition, % at 8.92 µM | 370,000 tested, 0.54% active;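 active means inhibition exceeding the mean over every tested compound plus 3 SD, cut at about 30% in these data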
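Assay system: Wild-type mouse ABHD4 protein | Medium: HEPES pH 7.0 buffer, 150 mM NaCl, 0.01% Pluronic F-127 | Incubation: Enzyme–compound pre-incubation 45 min, then probe 60 min, both 25 °C | Technique: Fluorescence polarization with parallel and perpendicular emission, 525/598 nm | Evaluation: % inhibition of FP-Rh probe binding versus controls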
TDP2 absorb – human TDP2 enzyme inhibitors, primary screen, biochemical, epi absorbance, recombinant enzyme; Tyrosyl-DNA phosphodiesterase 2 (Homo sapiens), O95551; T5PNP hydrolysis, p-nitrophenol absorbance 415 nm; inhibition, % at 12.8 µM; 370,000 tested, 0.34% active; AID 720702, 2013;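 active means inhibition above the mean of all tested compounds plus 3 SD, set per campaign, cut at about 25% in these data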
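Assay system: recombinant human TDP2 / Reagent: T5PNP substrate at 5 mM, a TopII-DNA adduct mimic / Measured by: epi absorbance from released p-nitrophenol / Evaluation: % inhibition relative to enzyme-containing and enzyme-free wells / Control set: enzyme-free and DMSO wells / Replicates: each compound tested once, singlicate / Schedule: enzyme reaction with compound for 2 h at 37 °C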
mABHD4 conf – ABHD4 inhibitors, retest, confirmation, biochemical, fluorescence polarization, mouse | shares compounds with mABHD4 FP | purified mABHD4, FP-Rh probe fluorescence polarization | inhibition, % at 8.92 µM | 1,800 tested, 55% active | AID 720658, 2013;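 active means mean inhibition across replicates above the hit cutoff set in the primary screen, cut at about 30% in these data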
Each line names hits and unclear results; the compound was inactive in the other large screens (follow-up assays come after a bar, where shown); ! = not active in a repeat.

COc1ccc(C(C)(NC(C)=O)c2nc(-c3cccnc3)cs2)cc1 (configuration not stated)	none (no result: HTRA1 inh)
CCOc1nc(Nc2ccc(Cl)cc2)nc(OCC)n1	none
Cc1ccc(-c2n[nH]c(=S)n2/N=C/c2cccs2)cc1	none
COC(=O)[C@]12C[C@H](CC(=O)N3CCOCC3)C(=O)N(Cc3ccccc3)C1=C[C@H](C1CCCC1)O[C@@H]2C	none (no result: HTRA1 inh)
Nc1ccc2nc(-c3cccs3)[nH]c2c1	mABHD4 FP 31 | mABHD4 conf 30
F[B-](F)(F)c1cnc2ccccc2c1	mABHD4 FP 31 | mABHD4 conf inactive
O=C(O)c1ccc(Nc2ccc(Cl)c(Cl)c2)c([N+](=O)[O-])c1	mABHD4 FP 43.5 | mABHD4 conf 62.2
O=C(c1ccc(-c2ccccc2)cc1)N1CCCC1	none
CCSC(=O)N=Nc1ccc(O)cc1	mABHD4 FP 33 | mABHD4 conf inactive
CC1(C)CC(=O)C2=C(C1)NC1=C(C(=O)c3ccccc31)C2c1cc([N+](=O)[O-])ccc1O (configuration not stated)	mABHD4 FP 49 | mABHD4 conf 66
COCc1cc(N2CCN(C(=O)OC(C)(C)C)C[C@H]2C)ccc1N1CC[C@H](O)C1	mABHD4 FP 37.5 (no result: HTRA1 inh) | mABHD4 conf inactive
O=C(O)c1ccc(NCCc2ccc(Cl)cc2)c([N+](=O)[O-])c1	mABHD4 FP 57.4 | mABHD4 conf 53.0
C[N+](C)(C)CCCCCCC(=O)/C=N/O	none
COc1cccc(Nc2ccc(C(=O)O)cc2[N+](=O)[O-])c1	mABHD4 FP 35.8 | mABHD4 conf 47.0
CC(C)(O)C#Cc1ccc(CN2CCN(Cc3ccsc3)C(CCO)C2)s1 (configuration not stated)	mABHD4 FP 93 | mABHD4 conf inactive
Cc1ccc(C(=O)Nc2nc3ccccc3[nH]2)cc1	mABHD4 FP 30.0 | mABHD4 conf inactive
N#CC1=C2SCN(c3ccccc3)CN2C(=O)CC1c1cccs1 (configuration not stated)	none
CCCSC1=N/C(=C\C=C\c2ccco2)C(=O)S1	LEDGF integ inh 68.9, mABHD4 FP 35.8 | mABHD4 conf inactive
COc1cc2cc(C)nc(Cc3cccc4ccccc34)c2cc1OC	mABHD4 FP 33 | mABHD4 conf 41
O=C(CCc1ccccn1)N1CCCC(N2CCN(c3ccc(F)cc3)CC2)C1 (configuration not stated)	none
CC(C)(C)c1ccc(C(=O)N/C(=C\c2cccc([N+](=O)[O-])c2)C(=O)Nc2cccc(C(=O)O)c2)cc1	mABHD4 FP 33 | mABHD4 conf 31
CCCCC(=O)NC(c1ccc(OC)cc1)c1ccc2cccnc2c1O (configuration not stated)	none
N#Cc1c(NC(=O)c2cccc(S(=O)(=O)Nc3ccc(C(=O)O)cc3)c2)sc2c1CCCC2	mABHD4 FP 36 | mABHD4 conf 30
Cc1ccc(NC(=O)CSc2nnc(-c3cccnc3)n2Cc2ccco2)c(C)c1	none (no result: TCR CD3 inh, HTRA1 inh)
CCC[C@H]1[C@@H](NC(=O)c2ccc(C)cc2)CC[C@@]23CCCN2C(=O)CCC[C@@H]13	none (no result: TCR CD3 inh, HTRA1 inh)
COc1ccc(S(=O)(=O)N(CC(=O)N2CCOCC2)c2ccc(F)cc2)cc1OC	none
CCOc1ccccc1NC1=CC(=O)CC(c2ccccc2)C1 (configuration not stated)	mABHD4 FP 36.8 | mABHD4 conf inactive
CC(=NNC(=S)SCc1ccccc1)c1ccccn1	mABHD4 FP 56 | mABHD4 conf inactive
O=C(O)c1ccc(N/N=C/c2cn(Cc3ccccc3F)c3ccccc23)cc1	mABHD4 FP 46 | mABHD4 conf 69
Cc1c(Cl)cccc1N/C(SCC(=O)N1CCCCCC1)=C(/C#N)c1nc2ccccc2s1	mABHD4 FP 35 | mABHD4 conf 34
CCOC(=O)c1c(CSc2ccccc2)n(C)c2cc(Br)c(O)c(CN(C)C)c12	mABHD4 FP 39 | mABHD4 conf inactive
CC(Oc1ccc2c(-c3ccccc3)cc(=O)oc2c1)C(=O)NCC1CCC(C(=O)O)CC1 (configuration not stated)	mABHD4 FP 49 | mABHD4 conf 38
COc1ccc(C=NN(C)C(=O)Nc2cccc(Cl)c2)cc1OC	none (no result: HTRA1 inh)
COc1cc(-c2csc(N3CCC(C(N)=O)CC3)n2)cc(OC)c1OC	none (no result: TCR CD3 inh, HTRA1 inh)
CCCCCn1c(CN2CCN(C)CC2)nc2c1c(=O)n(C)c(=O)n2C	mABHD4 FP 30 | mABHD4 conf inactive
COC(=O)[C@]12C[C@H](CC(=O)N3CCN(C(=O)c4ccco4)CC3)C(=O)N(CCc3ccc(OC)c(OC)c3)C1=C[C@H](C1CCCC1)O[C@@H]2C	none (no result: TCR CD3 inh, HTRA1 inh)
CCSC1=N/C(=C\c2ccc(-c3ccccc3[N+](=O)[O-])o2)C(=O)S1	mABHD4 FP 37.1 | mABHD4 conf inactive
CCOC(=O)c1ccc(NC2=CC(=O)C(=O)c3ccccc32)cc1	mABHD4 FP 30 | mABHD4 conf 44
CCOC(=O)[C@]12CCCCC/C=C\1N(CCc1ccc(Cl)cc1)C(=O)[C@H]2CC(=O)NCC1CCCCC1	none (no result: TCR CD3 inh, HTRA1 inh)
NC(c1ccccc1)c1csc(Nc2ccccn2)n1 (configuration not stated)	none (no result: HTRA1 inh)
O=C(c1cc(S(=O)(=O)N2CCCC2)c(Cl)cc1Cl)N1CCCC1	none
COC(=O)C1=C(C)N(Cc2ccccc2C(F)(F)F)C(=NCc2ccc(OC)cc2)NC1c1cccc(F)c1 (configuration not stated)	mABHD4 FP 42.3 (no result: HTRA1 inh) | mABHD4 conf 66.4
CON(C)C(=O)/C=C/c1ccc([B-](F)(F)F)cc1	mABHD4 FP 42 | mABHD4 conf 47
O=C(NC(=Nc1nc2ccccc2o1)NC(=O)c1ccccc1)c1ccccc1	none
Cc1ccc(Nc2ccc(C(=O)O)cc2[N+](=O)[O-])cc1	mABHD4 FP 29.5 | mABHD4 conf 54.7
O=C(O)c1ccc(Cl)c(S(=O)(=O)Nc2ccccc2Cc2ccccc2)c1	mABHD4 FP 30 | mABHD4 conf inactive
Cc1cc2nc3c(=O)n(CCc4ccccc4)c(=O)[nH]c3nc2cc1N	mABHD4 FP 54.6 | mABHD4 conf inactive
